Experimental data pooled from the literature.
Protocols differ between the studies behind these lines.
HTR7: 5-hydroxytryptamine receptor 7 (HTR7, Homo sapiens, UniProt P34969)
Oprd1: Delta-type opioid receptor (Oprd1, Rattus norvegicus, UniProt P33533)
CTSB: Cathepsin B (CTSB, Homo sapiens, UniProt P07858)

SMILES	target	observed	action	technique	notes	measurement	result
CC(C)C[C@H](NC(=O)[C@H](CCCCN)NC(=O)[C@@H]1CCCN1C(=O)[C@@H](N)CCCNC(=N)N)C(=O)N[C@@H](CCCCN)C(=O)O	HTR7	cell-free assay	–	radioligand	–	Ki	> 10000 nM
CCCCCCCCCCCCCCCCOC[C@H](COP(=O)([O-])OCC[N+](C)(C)C)OC(C)=O	Platelet-activating factor receptor (PTAFR, Homo sapiens, UniProt P25105)	ligand displacement	–	radioligand	–	IC50	0.27 nM
C[C@H](N)Cn1ncc2ccc3c(c21)CCCO3	HTR7	ligand displacement	–	radioligand	–	Ki	1160 nM
Cc1cc(O)cc(C)c1C[C@H](N)C(=O)N1CCc2ccc(Cc3ccc(N)cc3)cc2C1	Oprd1	ligand displacement	–	radioligand	cell membranes	Ki	3.1 nM
Cc1cc(O)cc(C)c1C[C@H](N)C(=O)N[C@@H]1CCN(C(=O)c2ccccc2)c2ccc(Cc3cnc4ccccc4c3)cc21	Oprd1	GTPγS binding	antagonist	–	cell membranes	Kb	8 nM
Cc1ccccc1Cc1ccc2c(c1)CN(C(=O)[C@@H](N)Cc1c(C)cc(O)cc1C)CC2	Oprd1	ligand displacement	–	radioligand	cell membranes	Ki	5.8 nM
CCc1cccc(C)c1C[C@H](NC(=O)[C@@H](CCCNC(=N)N)NC(=O)[C@@H](N)Cc1c(C)cc(O)cc1C)C(=O)N[C@@H](CCCCN)C(N)=O	Oprd1	ligand displacement	–	radioligand	cell membranes	Ki	50 nM
COC1=C(N)C(=O)c2nc(-c3nc(C(=O)O)c(C)c(-c4ccc(OC)c(OC)c4O)c3N)ccc2C1=O	Sentrin-specific protease 1 (SENP1, Homo sapiens, UniProt Q9P0U3)	enzyme activity	inhibitor	fluorescence	–	Ki	138 nM
c1cncc(C2C3CCN2CC3)c1 (stereo not drawn)	Neuronal acetylcholine receptor subunit alpha-4/beta-2 (Mus musculus, UniProt O70174+Q9ERK7)	ligand displacement	–	radioligand	cell membranes	Ki	7.42 nM
COc1cc2oc(-c3ccc(O)c(O)c3)cc(=O)c2c(O)c1O	Genome polyprotein, protease (ZIKV, UniProt A0A024B7W1)	enzyme activity	inhibitor	–	–	Ki	4500 nM
Cc1cc(O)cc(C)c1C[C@H](C)C(=O)N[C@@H]1C/C=C/CC[C@@H](C(N)=O)NC(=O)[C@H](Cc2ccccc2)NC(=O)[C@H](Cc2ccccc2)NC1=O	Oprd1	ligand displacement	–	radioligand	cell membranes	Ki	35.3 nM
CC(C)C[C@H]1C(=O)N2CCC[C@H]2[C@]2(O)O[C@](NC(=O)[C@@H]3C=C4c5cccc6[nH]c(Br)c(c56)C[C@H]4N(C)C3)(C(C)C)C(=O)N12	HTR7	ligand displacement	–	radioligand	cell membranes	Ki	143 nM
CC[C@H](C)[C@H](NC(=O)[C@H](CCCNC(=N)N)NC(=O)[C@H](CC(C)C)NC(=O)[C@@H](N)Cc1ccccc1)C(=O)N[C@@H](CCCNC(=N)N)C(=O)N1CCC[C@H]1C(=O)N[C@@H](CCCCN)C(=O)O	HTR7	cell-free assay	–	radioligand	–	Ki	> 10000 nM
CN(C(=O)[C@H](Cc1ccccc1)NC(=O)[C@@H](NC(=O)OCc1ccccc1)C(C)(C)C)N(C#N)CCC(N)=O	CTSB	enzyme activity	inhibitor	–	–	Ki	75 nM
OC(c1ccc(F)cc1)C(F)(F)CCN1CCC(O)(c2ccc(Cl)cc2)CC1 (racemic)	HTR7	cell-free assay	–	radioligand	–	Ki	2710 nM
CC[C@H](NC(=O)OCc1ccccc1)C(=O)N[C@H](C(=O)N[C@@H](CC(C)C)C(=O)N(C)N(C#N)CCC(N)=O)C(C)(C)C	CTSB	enzyme activity	inhibitor	–	–	Ki	28.8 nM
Cc1cc(O)cc(C)c1C[C@H](N)C(=O)N[C@H](CCCNC(=N)N)C(=O)N[C@@H](Cc1c[nH]c2ccccc12)C(=O)N[C@@H](CCCCN)C(N)=O	Oprd1	ligand displacement	–	radioligand	cell membranes	Ki	186 nM
N=C(N)NCCC[C@@H]1NC(=O)[C@H](Cc2ccc(O)cc2)NC(=O)[C@@H](CCCCN)NC(=O)[C@@H](Cc2ccccc2)NC1=O	Oprd1	ligand displacement	–	radioligand	cell membranes	Ki	> 10000 nM
